Data taken from ChEMBL document CHEMBL1817571, “Design and synthesis of new prostaglandin D₂ receptor antagonists” (Bioorg Med Chem, 2011).

Key:
[1] = target: T1, Prostaglandin D2 receptor (Mus musculus, UniProt P70263); assay: Antagonist activity at mouse prostanoid DP receptor expressed in CHO cells assessed as inhibition of PGD2-induced intracellular cAMP production; format: functional, cell-based
T1 sequence (P70263 whole entry): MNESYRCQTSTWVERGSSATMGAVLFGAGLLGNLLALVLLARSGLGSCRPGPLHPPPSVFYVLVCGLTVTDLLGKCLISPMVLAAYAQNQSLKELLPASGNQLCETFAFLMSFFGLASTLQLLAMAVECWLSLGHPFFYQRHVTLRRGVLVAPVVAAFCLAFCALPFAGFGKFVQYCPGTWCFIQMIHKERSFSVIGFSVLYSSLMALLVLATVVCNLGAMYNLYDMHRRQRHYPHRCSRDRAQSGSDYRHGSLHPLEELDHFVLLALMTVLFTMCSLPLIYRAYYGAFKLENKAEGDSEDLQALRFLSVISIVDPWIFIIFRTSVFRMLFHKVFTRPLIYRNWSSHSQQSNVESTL
Method in brief: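 CHO-mDP cells were seeded at 1×10^5 cells/well and grown 2 days. They were preincubated about 10 min at 37 °C in MEM with 2 µM diclofenac, then about 10 min in MEM with 0.1% BSA, 1 mM IBMX and 2 µM diclofenac. Test compounds at various concentrations plus 10 nM PGD2 were then added for 10 min at 37 °C. Reactions were stopped with 10% TCA, extracted with tri-n-octylamine/chloroform, and cAMP was measured by EIA.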

[2] = target: T1, Prostaglandin D2 receptor; assay: Displacement of [3H]PGD2 from mouse prostanoid DP receptor expressed in CHO cells after 20 mins by liquid scintillation counting
[3] = target: Prostaglandin E2 receptor EP2 subtype (Mus musculus, UniProt Q62053); assay: Displacement of [3H]PGE2 from mouse prostaglandin EP2 receptor expressed in CHO cells after 60 mins by liquid scintillation counting; format: cell-based
Method in brief: (§1)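 Membranes came from CHO cells stably expressing mEP1, EP2, EP3 or EP4. They were incubated with 2.5 nM [3H]PGE2 and graded test concentrations in 10 mM KH2PO4–KOH (1 mM EDTA, 10 mM MgCl2, 100 mM NaCl, pH 6.0) at room temperature, 20 min for EP1 and 60 min for EP2–4. Reactions were filtered on GF/B, washed with ice-cold buffer, and counted by scintillation. IC50 came by regression, with Ki via Cheng–Prusoff.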

[4] = target: T2, Prostaglandin E2 receptor EP3 subtype (Mus musculus, UniProt P30557); assay: Displacement of [3H]PGE2 from mouse prostaglandin EP3alpha receptor expressed in CHO cells after 60 mins by liquid scintillation counting; format: cell-based; method in brief: as §1
T2 sequence (P30557 whole entry): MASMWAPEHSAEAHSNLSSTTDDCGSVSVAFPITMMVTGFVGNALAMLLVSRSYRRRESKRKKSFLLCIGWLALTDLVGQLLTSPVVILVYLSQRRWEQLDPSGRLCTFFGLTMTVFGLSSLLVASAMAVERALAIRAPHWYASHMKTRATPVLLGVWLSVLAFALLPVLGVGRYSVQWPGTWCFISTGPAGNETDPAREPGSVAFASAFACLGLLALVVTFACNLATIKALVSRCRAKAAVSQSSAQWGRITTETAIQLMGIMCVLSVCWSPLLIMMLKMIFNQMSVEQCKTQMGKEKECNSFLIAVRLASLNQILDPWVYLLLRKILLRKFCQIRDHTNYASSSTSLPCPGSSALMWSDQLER

[5] = target: Prostaglandin E2 receptor EP4 subtype (Mus musculus, UniProt P32240); assay: Displacement of [3H]PGE2 from mouse prostaglandin EP4 receptor expressed in CHO cells after 60 mins by liquid scintillation counting; format: cell-based; method in brief: as §1
[6] = target: Prostaglandin F2-alpha receptor (Mus musculus, UniProt P43117); assay: Displacement of [3H]PGF2alpha from mouse prostanoid FP receptor expressed in CHO cells after 60 mins by liquid scintillation counting; format: cell-based
Method in brief: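 CHO-mFP membranes were incubated with 2.5 nM [3H]PGF2α and varied test concentrations in 10 mM KH2PO4–KOH, 1 mM EDTA, 10 mM MgCl2, 100 mM NaCl, pH 6.0, for 60 min at room temperature. Samples were then filtered on GF/B, washed with ice-cold phosphate/NaCl buffer, and counted by scintillation. IC50 came from the regression curve, and Ki = IC50/(1+[L]/Kd).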

[7] = target: T3, Prostaglandin E2 receptor EP1 subtype (Mus musculus, UniProt P35375); assay: Displacement of [3H]PGE2 from mouse prostaglandin EP1 receptor expressed in CHO cells after 20 mins by liquid scintillation counting
T3 sequence (P35375 whole entry): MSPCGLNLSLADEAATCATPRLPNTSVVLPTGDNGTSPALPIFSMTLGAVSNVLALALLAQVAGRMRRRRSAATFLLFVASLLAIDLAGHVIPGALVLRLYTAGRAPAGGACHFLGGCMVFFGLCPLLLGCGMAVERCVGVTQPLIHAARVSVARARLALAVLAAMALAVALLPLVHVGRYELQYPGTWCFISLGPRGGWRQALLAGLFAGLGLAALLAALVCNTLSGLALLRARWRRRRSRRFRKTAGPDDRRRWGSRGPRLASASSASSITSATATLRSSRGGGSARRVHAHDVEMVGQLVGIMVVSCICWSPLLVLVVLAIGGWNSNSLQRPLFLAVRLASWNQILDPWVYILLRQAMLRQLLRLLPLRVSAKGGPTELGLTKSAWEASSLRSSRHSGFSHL

Prostacyclin receptor = Prostacyclin receptor (Homo sapiens, UniProt P43119); assay: Displacement of [3H]Iloprost from human prostanoid IP receptor expressed in CHO cells after 30 mins by liquid scintillation counting
Thromboxane A2 receptor = target: T4, Thromboxane A2 receptor (Homo sapiens, UniProt P21731); assay: Displacement of [3H]-SQ29548 from human prostanoid TP receptor expressed in CHO cells after 30 mins by liquid scintillation counting
T4 sequence (P21731 whole entry): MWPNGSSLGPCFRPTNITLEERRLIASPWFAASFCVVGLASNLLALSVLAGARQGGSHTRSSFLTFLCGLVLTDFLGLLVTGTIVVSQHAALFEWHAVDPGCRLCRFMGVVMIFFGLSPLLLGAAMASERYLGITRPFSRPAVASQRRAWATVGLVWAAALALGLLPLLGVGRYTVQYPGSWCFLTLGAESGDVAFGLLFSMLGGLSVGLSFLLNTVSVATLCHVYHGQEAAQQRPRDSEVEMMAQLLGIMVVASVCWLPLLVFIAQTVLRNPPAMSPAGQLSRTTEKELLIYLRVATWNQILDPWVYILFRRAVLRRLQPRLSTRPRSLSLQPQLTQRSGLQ

[8] = target: T3, Prostaglandin E2 receptor EP1 subtype; assay: Displacement of [3H]PGE2 from mouse prostaglandin EP1 receptor expressed in CHO cells after 60 mins by liquid scintillation counting; format: cell-based
[9] = AUC (infinity) in rat at 1 mg/kg, iv; format: ADME, organism-based; design: time infinity, dose 1 mg/kg, route intravenous; conditions: plasma
Method in brief: (§2)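 Fasted male rats (n = 3) received 1 mg/kg iv or 10 mg/kg po. Jugular vein blood was drawn with a heparinized syringe at pre-dose and 2 (iv only), 5, 15 and 30 min, and 1, 2, 4, 6 and 8 h. Plasma was obtained by centrifugation at 4 °C and stored at −80 °C. AUC, Cmax, T1/2, Vss and CL came from the plasma concentration–time course. BA was derived from dose-normalized AUCpo/AUCiv.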

[10] = AUC (infinity) in rat at 10 mg/kg, po; format: ADME, organism-based; design: time infinity, dose 10 mg/kg, route oral; conditions: plasma; method in brief: as §2
[11] = Total clearance in rat at 1 mg/kg, iv; format: ADME, organism-based; design: dose 1 mg/kg, route intravenous; conditions: in vivo; method in brief: as §2
[12] = Cmax in rat at 10 mg/kg, po; format: ADME, organism-based; design: dose 10 mg/kg, route oral; conditions: in vivo; method in brief: as §2
[13] = Half life in rat at 1 mg/kg, iv; format: ADME, organism-based; design: dose 1 mg/kg, route intravenous; conditions: in vivo; method in brief: as §2
[14] = Half life in rat at 10 mg/kg, po; format: ADME, organism-based; design: dose 10 mg/kg, route oral; conditions: in vivo; method in brief: as §2
[15] = Volume of distribution at steady state in rat at 1 mg/kg, iv; format: ADME, organism-based; design: dose 1 mg/kg, route intravenous; conditions: in vivo, read-out: Vdss; method in brief: as §2
[16] = Oral bioavailability in rat at 10 mg/kg; format: ADME, organism-based; conditions: in vivo; method in brief: as §2

Prostacyclin receptor, sequence (P43119 whole entry): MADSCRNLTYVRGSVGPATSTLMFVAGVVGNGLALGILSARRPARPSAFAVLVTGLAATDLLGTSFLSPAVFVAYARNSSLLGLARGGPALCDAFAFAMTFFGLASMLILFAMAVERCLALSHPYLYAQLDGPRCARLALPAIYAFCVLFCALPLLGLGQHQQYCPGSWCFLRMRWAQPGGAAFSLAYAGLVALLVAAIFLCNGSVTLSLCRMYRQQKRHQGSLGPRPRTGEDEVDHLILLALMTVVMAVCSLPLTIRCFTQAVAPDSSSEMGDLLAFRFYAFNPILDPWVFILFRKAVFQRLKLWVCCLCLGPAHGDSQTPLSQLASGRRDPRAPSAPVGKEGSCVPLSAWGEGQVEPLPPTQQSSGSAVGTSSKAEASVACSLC
Prostaglandin F2-alpha receptor, sequence (P43117 whole entry): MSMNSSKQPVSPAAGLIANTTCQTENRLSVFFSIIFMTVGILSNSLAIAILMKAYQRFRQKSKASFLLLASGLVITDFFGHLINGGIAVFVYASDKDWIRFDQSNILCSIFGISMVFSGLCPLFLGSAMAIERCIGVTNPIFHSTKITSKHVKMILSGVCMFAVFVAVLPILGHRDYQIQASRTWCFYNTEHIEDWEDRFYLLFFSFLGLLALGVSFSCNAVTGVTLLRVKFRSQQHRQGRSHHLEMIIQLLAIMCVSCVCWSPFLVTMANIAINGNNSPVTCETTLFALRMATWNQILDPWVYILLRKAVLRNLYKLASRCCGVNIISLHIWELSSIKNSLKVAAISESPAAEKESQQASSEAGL
Prostaglandin E2 receptor EP4 subtype, sequence (P32240 whole entry): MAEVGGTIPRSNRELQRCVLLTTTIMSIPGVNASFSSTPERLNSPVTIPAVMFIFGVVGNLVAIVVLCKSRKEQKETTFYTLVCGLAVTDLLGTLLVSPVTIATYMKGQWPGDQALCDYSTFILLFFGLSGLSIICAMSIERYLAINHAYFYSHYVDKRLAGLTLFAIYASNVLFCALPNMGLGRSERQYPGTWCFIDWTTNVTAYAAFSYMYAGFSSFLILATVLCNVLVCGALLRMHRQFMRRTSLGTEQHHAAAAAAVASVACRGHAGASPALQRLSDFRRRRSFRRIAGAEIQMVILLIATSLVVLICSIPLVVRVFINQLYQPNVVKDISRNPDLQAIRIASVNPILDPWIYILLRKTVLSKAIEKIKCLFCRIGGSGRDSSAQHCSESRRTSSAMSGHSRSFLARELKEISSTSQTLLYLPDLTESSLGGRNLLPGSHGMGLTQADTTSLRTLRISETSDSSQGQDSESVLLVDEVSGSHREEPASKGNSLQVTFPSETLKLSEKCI
Prostaglandin E2 receptor EP2 subtype, sequence (Q62053 whole entry): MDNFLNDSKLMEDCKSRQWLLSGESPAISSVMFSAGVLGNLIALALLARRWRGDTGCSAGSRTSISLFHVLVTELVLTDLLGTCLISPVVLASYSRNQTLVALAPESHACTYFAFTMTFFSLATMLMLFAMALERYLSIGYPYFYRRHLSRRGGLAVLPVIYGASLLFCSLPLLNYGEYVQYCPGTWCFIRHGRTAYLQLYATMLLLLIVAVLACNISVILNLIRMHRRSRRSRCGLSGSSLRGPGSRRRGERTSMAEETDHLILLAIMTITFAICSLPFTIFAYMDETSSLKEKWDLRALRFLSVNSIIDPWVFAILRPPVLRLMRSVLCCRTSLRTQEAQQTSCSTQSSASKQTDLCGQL

SMILES	IC50 [1]	Ki [2]	further results
Cc1ccc(CC(=O)O)cc1NC(=O)c1ccc(OC[C@@H]2CN(C)c3ccccc3O2)cc1Cl	0.006 µM	0.026 µM	–
CN1C[C@@H](COc2ccc(C(=O)Nc3cc(CC(=O)O)ccc3Cl)c(Cl)c2)Oc2ccccc21	0.0043 µM	0.013 µM	Ki [3]: 0.044 µM; Ki [4]: > 10 µM; Ki [5]: > 10 µM; Ki [6]: > 10 µM; Ki [7]: 6.6 µM; Ki (Prostacyclin receptor): 1.6 µM; Ki (Thromboxane A2 receptor): > 10 µM
CN1C[C@@H](COc2ccc(C(=O)Nc3cc(CC(=O)O)ccc3F)c(Cl)c2)Oc2ccccc21	0.0074 µM	0.017 µM	Ki [8]: > 10 µM; Ki [3]: 0.022 µM; Ki [4]: > 10 µM; Ki [5]: > 10 µM; Ki [6]: > 10 µM; Ki (Prostacyclin receptor): > 10 µM; Ki (Thromboxane A2 receptor): > 10 µM
CN1C[C@@H](COc2ccc(C(=O)Nc3ccc(F)c(CC(=O)O)c3)c(Cl)c2)Oc2ccccc21	0.05 µM	0.025 µM	–
COc1ccc(NC(=O)c2ccc(OC[C@@H]3CN(C)c4ccccc4O3)cc2Cl)cc1CC(=O)O	0.041 µM	0.036 µM	–
Cc1cc2c(CC(=O)O)cccc2n1C(=O)c1ccc(OC[C@@H]2CN(C)c3ccccc3O2)cc1	–	–	AUC(0-inf) [9]: 7200 ng·h/mL; AUC(0-inf) [10]: 24300 ng·h/mL; clearance [11]: 2.4 mL/min/kg; Cmax [12]: 3500 ng/mL; half-life [13]: 9.8 h; half-life [14]: 5.4 h; Vd [15]: 1.8 L/kg; bioavailability [16]: 34%

Second part, led by results:

IC50 [1]	Ki [2]	SMILES	further results
0.0018 µM	0.019 µM	Cc1cc(OC[C@@H]2CN(C)c3ccccc3O2)ccc1C(=O)Nc1cc(CC(=O)O)ccc1F	–
0.0056 µM	0.0074 µM	Cc1cc(OC[C@@H]2CN(C)c3ccccc3O2)ccc1C(=O)Nc1cc(F)cc(CC(=O)O)c1	–
0.0012 µM	0.015 µM	Cc1cc(OC[C@@H]2CN(C)c3ccccc3O2)ccc1C(=O)Nc1ccc(F)c(CC(=O)O)c1	–
0.02 µM	0.024 µM	COc1ccc(NC(=O)c2ccc(OC[C@@H]3CN(C)c4ccccc4O3)cc2C)cc1CC(=O)O	–
0.0054 µM	0.012 µM	Cc1cc(CC(=O)O)cc(NC(=O)c2ccc(OC[C@@H]3CN(C)c4ccccc4O3)cc2Cl)c1	–
0.0039 µM	0.017 µM	Cc1ccc(NC(=O)c2ccc(OC[C@@H]3CN(C)c4ccccc4O3)cc2Cl)cc1CC(=O)O	–
